Measured values reported in article PMC3724457 (Cellular and molecular life sciences : CMLS, 2009).
Numbering of substitutions follows the chain as printed. Read-outs that look alike come from different tables or passages of the source. Blank lines part the entries; values can stand above or below the molecule they belong to. *1 amine or outer side, *2 acyl side, *3 side chain or, on linkers, in order; H or OH if unused. Where a SMILES comes first, the peptide text is derived from it. Bridges are numbered along the chain shown (N, C = ends). Roman numbers before positions name the chains, in order. [ ]: non-standard residue; d: D form. Actinocin(9to1) = Cc1c2oc3c(C)ccc(C(=O)[*:1])c3nc-2c(C(=O)[*:2])c(N)c1=O; NMeV = CN[C@H](C(=O)O)C(C)C; Sar = CNCC(=O)O

T1: ZO-1 PDZ2 K253A (human, UniProt Q07157 186-264, K253A)
T1 sequence: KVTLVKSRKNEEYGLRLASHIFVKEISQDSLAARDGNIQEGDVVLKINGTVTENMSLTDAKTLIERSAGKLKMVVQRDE

T2: ZO-1 PDZ2 R251A (human, UniProt Q07157 186-264, R251A)
T2 sequence: T1 sequence with R66A, A68K

T3: ZO-1 PDZ2 R251AK253A (human, UniProt Q07157 186-264, R251A | K253A)
T3 sequence: T1 sequence with R66A

T4: ZO-1 PDZ2 R219A (human, UniProt Q07157 186-264, R219A)
T4 sequence: T1 sequence with R34A, A68K

T5: ZO-1 PDZ2 R193A (human, UniProt Q07157 186-264, R193A)
T5 sequence: T1 sequence with R8A, A68K

T6: ZO-1 PDZ2 K194A (human, UniProt Q07157 186-264, K194A)
T6 sequence: T1 sequence with K9A, A68K

B1: GST-ZO1-PDZ2 WT (domain or fragment, human)
chain: T1 sequence with A68K

Tests used:
nuclear speckles = conditions: transcriptional inhibition; ref [39]; cited from earlier work
GST-ZO2-PDZ2 WT (mouse) = assay: SEC
[1] = target: Connexin 43 (Cx43) C-terminal peptide; assay: ITC
ZO-1 PDZ2 K246A = ZO-1 PDZ2 K246A (Homo sapiens, UniProt Q07157, K246A); assay: ITC peptide binding
Chain of ZO-1 PDZ2 K246A (Q07157 186-264 K246A limits assumed): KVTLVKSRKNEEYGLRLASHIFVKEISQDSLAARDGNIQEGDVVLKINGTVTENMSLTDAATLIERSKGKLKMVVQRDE
Method in brief: (§1)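 Each PDZ2 domain, wild type or point mutant, was held at 20 μM in 20 mM HEPES, 150 mM NaCl, pH 7.5, degassed. It was titrated with 20 × 15 μl injections of 200 μM Cx43 C-terminal 20-mer peptide, stirred at 250 rpm, with 5 min between injections. Peptide-into-buffer dilution heat was subtracted, and integrated data were fitted to a binding model. Representative of duplicate runs.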

ZO-1 PDZ2 R193A [2] = target: ZO-1 PDZ2 R193A (Homo sapiens, UniProt Q07157, R193A); assay: ITC peptide binding
Chain of ZO-1 PDZ2 R193A (Homo sapiens, UniProt Q07157, R193A) (Q07157 186-264 R193A limits assumed): as the sequence (Q07157 186-264 K246A limits assumed) above, with R8A, A61K counted along it
Method in brief: as §1

ZO-1 PDZ2 K194A [3] = target: ZO-1 PDZ2 K194A (Homo sapiens, UniProt Q07157, K194A); assay: ITC peptide binding
Chain of ZO-1 PDZ2 K194A (Homo sapiens, UniProt Q07157, K194A) (Q07157 186-264 K194A limits assumed): as the sequence (Q07157 186-264 K246A limits assumed) above, with K9A, A61K counted along it
Method in brief: as §1

ZO-1 PDZ2 R201A = ZO-1 PDZ2 R201A (Homo sapiens, UniProt Q07157, R201A); assay: ITC peptide binding
Chain of ZO-1 PDZ2 R201A (Q07157 186-264 R201A limits assumed): as the sequence (Q07157 186-264 K246A limits assumed) above, with R16A, A61K counted along it
Method in brief: as §1

ZO-1 PDZ2 R219A [4] = target: ZO-1 PDZ2 R219A (Homo sapiens, UniProt Q07157, R219A); assay: ITC peptide binding
Chain of ZO-1 PDZ2 R219A (Homo sapiens, UniProt Q07157, R219A) (Q07157 186-264 R219A limits assumed): as the sequence (Q07157 186-264 K246A limits assumed) above, with R34A, A61K counted along it
Method in brief: as §1

GST-ZO1-PDZ2 [5] = assay: Kinetic SPR measurements; format: binding, human; conditions: 1 µM protein, POPC/POPE/POPS/PtdInsP (37:40:20:3) vesicles, 20 mM HEPES pH 7.4, 0.16 M KCl
Method in brief: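 GST-fused PDZ2 was expressed in E. coli BL21(DE3) with IPTG induction at 37°C for 4 h, then purified on glutathione-Sepharose. Active sensor surface carried PtdInsP-containing vesicles and the control surface carried POPC/POPE (60:40) vesicles, both from 0.4 mg/ml lipid solution and loaded to equal RU. Seven PtdInsP species were compared. Kinetic data gave relative membrane affinity only; no Kd was derived.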

GST-ZO2-PDZ2 = assay: ELISA PtdInsP binding assay; parameters: species or system mouse; conditions: ELISA on PIP plates, absorbance 450 nm, n=3, protein 10 nM, 1 h room temperature
Method in brief: (§2)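 GST-fusion PDZ2 domains (ZO-1 human, ZO-2 mouse) or GST-PH domain of PLC-δ1 (positive control) at 10 nM, with GST as negative control, were incubated 1 h at room temperature on preblocked PtdInsP-coated plates. Wells were washed three times with PBS/0.1% Tween-20, then probed 1 h at room temperature with HRP-anti-GST. Detection used TMB substrate with absorbance at 450 nm; mean ± SD, n = 3.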

GST-ZO1-PDZ2 [6] = assay: ELISA PtdInsP binding assay; parameters: species or system human; conditions: ELISA on PIP plates, absorbance 450 nm, n=3, protein 10 nM, 1 h room temperature
Method in brief: as §2

[7] = test system: GST-ZO2-PDZ2 WT binding to Cx43 peptide; assay: Pull-down competition by phospholipids; parameters: species or system mouse; conditions: 3 µg GST-ZO2-PDZ2 WT preincubated with phospholipid liposomes
Method in brief: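 3 μg GST-ZO-2 PDZ2 WT was preincubated with phospholipid liposomes at increasing concentrations. It was then pulled down with Cx43 C-terminal 20-mer peptide coupled to CNBr-activated Sepharose 4B at 5–7 mg/ml.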

[8] = target: Connexin43 (Homo sapiens) (UniProt P17302); conditions: cited from earlier work
[9] = target: Connexin43 (Homo sapiens) (UniProt P17302); conditions: cited from earlier work; remark: listed apart in the source
GST-ZO1-PDZ1–3 = assay: Lipid-overlay assay; format: binding, human; conditions: PIP strips, not quantitative, no membrane environment
Method in brief: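 A GST-fused human ZO-1 PDZ1–3 construct was overlaid on nitrocellulose membranes carrying immobilised phospholipids, following the manufacturer's protocol. GST served as negative control and the GST-PH domain of LL5α as positive control. Lipids were not in a membrane environment, and the readout is qualitative.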

SEC = target: the molecule itself; assay: SEC
ZO-1 PDZ2 K253A = target: T1, ZO-1 PDZ2 K253A; assay: ITC
ZO-1 PDZ2 R251A = target: T2, ZO-1 PDZ2 R251A; assay: ITC
GST-ZO1-PDZ2 WT = target: B1; assay: ITC
ZO-1 PDZ2 R251AK253A = target: T3, ZO-1 PDZ2 R251AK253A; assay: ITC
ZO-1 PDZ2 R219A [10] = target: T4, ZO-1 PDZ2 R219A; assay: ITC
ZO-1 PDZ2 R193A [11] = target: T5, ZO-1 PDZ2 R193A; assay: ITC
ZO-1 PDZ2 K194A [12] = target: T6, ZO-1 PDZ2 K194A; assay: ITC

Molecule: Cc1c2oc3c(C)ccc(C(=O)N[C@@H]4C(=O)N[C@H](C(C)C)C(=O)N5CCC[C@H]5C(=O)N(C)CC(=O)N(C)[C@@H](C(C)C)C(=O)O[C@@H]4C)c3nc-2c(C(=O)N[C@@H]2C(=O)N[C@H](C(C)C)C(=O)N3CCC[C@H]3C(=O)N(C)CC(=O)N(C)[C@@H](C(C)C)C(=O)O[C@@H]2C)c(N)c1=O [actinomycin D] (I: T[dV]P[Sar][NMeV] / II: T[dV]P[Sar][NMeV]; ester I:1-I:C, II:1-II:C; linker I:N-II:N via Actinocin(9to1))
- speckle protein distribution (nuclear speckles): fewer and/or abnormally large clusters

- stoichiometry N (GST-ZO2-PDZ2 WT (mouse)): 2
- Kd [1]: 9.9 µM
Molecule: GST-ZO2-PDZ2 WT (domain or fragment)

- binding to the Cx43 peptide (ZO-1 PDZ2 K246A): no significant binding
- effect of mutation on peptide affinity (ZO-1 PDZ2 R193A [2]): little effect
- effect of mutation on peptide affinity (ZO-1 PDZ2 K194A [3]): little effect
- binding to the Cx43 peptide (ZO-1 PDZ2 R201A): no significant binding
- effect of mutation on peptide binding (ZO-1 PDZ2 R219A [4]): no effect
Molecule: NH2.PSSRASSRASSRPRPDDLEI.OH [Connexin43 peptide]

Molecule: Phosphatidylinositol 4,5-bisphosphate [PtdIns(4,5)P2]
- PtdInsP selectivity (relative binding) (GST-ZO1-PDZ2 [5]): followed by PtdIns(3,4,5)P3, PtdIns(4,5)P2 and PtdIns(3,5)P2

- PtdInsP binding as compared to PtdIns(4,5)P2 or PtdIns(3,5)P2 (GST-ZO2-PDZ2): slightly stronger
- PtdInsP binding as compared to PtdIns(4,5)P2 or PtdIns(3,5)P2 (GST-ZO1-PDZ2 [6]): slightly stronger
- inhibition of association of GST-ZO2-PDZ2 with the Cx43 peptide [7]: inhibited association
- PtdInsP selectivity (relative binding) (GST-ZO1-PDZ2 [5]): slight preference
Molecule: PtdIns(3,4)P2

- PtdInsP binding as compared to PtdIns(4,5)P2 or PtdIns(3,5)P2 (GST-ZO2-PDZ2): slightly stronger
- PtdInsP binding as compared to PtdIns(4,5)P2 or PtdIns(3,5)P2 (GST-ZO1-PDZ2 [6]): slightly stronger
- inhibition of association of GST-ZO2-PDZ2 with the Cx43 peptide [7]: inhibited association
Molecule: PtdIns(3,4,5)P3
- PtdInsP selectivity (relative binding) (GST-ZO1-PDZ2 [5]): followed by PtdIns(3,4,5)P3, PtdIns(4,5)P2 and PtdIns(3,5)P2

Molecule: PtdIns(3,5)P2
- PtdInsP selectivity (relative binding) (GST-ZO1-PDZ2 [5]): followed by PtdIns(3,4,5)P3, PtdIns(4,5)P2 and PtdIns(3,5)P2

Molecule: ZO-1 PDZ2 (from UniProt Q07157)
- Kd [8]: 15.5 µM

Molecule: ZO-2 PDZ2 (from UniProt Q9UDY2)
- Kd [9]: 391 µM

- lipid binding (GST-ZO1-PDZ1–3): bound non-selectively
Molecule: phosphatidic acid [PA]

- lipid binding (GST-ZO1-PDZ1–3): bound non-selectively
Molecule: phosphatidylinositol [PtdIns]

- inhibition of association of GST-ZO2-PDZ2 with the Cx43 peptide [7]: no effect
- lipid binding (GST-ZO1-PDZ1–3): bound non-selectively
Molecule: phosphatidylserine [PS]

Molecule: B1
- stoichiometry N (SEC): 2

- Kd (ZO-1 PDZ2 K253A): 22 ± 3.6 µM
- Kd (ZO-1 PDZ2 R251A): 19 ± 3.4 µM
- Kd (GST-ZO1-PDZ2 WT): 9.9 ± 1.3 µM
- Kd (ZO-1 PDZ2 R251AK253A): 21 ± 3.2 µM
- Kd (ZO-1 PDZ2 R219A [10]): 11 ± 1.6 µM
- Kd (ZO-1 PDZ2 R193A [11]): 11 ± 2.1 µM
- Kd (ZO-1 PDZ2 K194A [12]): 12 ± 1.6 µM
Molecule: PSSRASSRASSRPRPDDLEI [Connexin 43 (Cx43) C-terminal peptide]
